High-throughput results: PubChem BioAssay, The Scripps Research Institute Molecular Screening Center
RORA inh: blocks the human nuclear receptor RORA. P35398. CHO-K1 Gal4-RORA LBD luciferase reporter, luminescence. hit rate 0.43% among 65,000. inhibition, % at 10 µM;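 active = inhibition above the mean of all tested compounds plus 3 SD, cut at about 52% in these data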;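 also: 0% = RORA-transfected cells with DMSO and 100% = mock-transfected cells lacking RORA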
Target sequence (P35398 whole entry, looked up, the tested form may be a part): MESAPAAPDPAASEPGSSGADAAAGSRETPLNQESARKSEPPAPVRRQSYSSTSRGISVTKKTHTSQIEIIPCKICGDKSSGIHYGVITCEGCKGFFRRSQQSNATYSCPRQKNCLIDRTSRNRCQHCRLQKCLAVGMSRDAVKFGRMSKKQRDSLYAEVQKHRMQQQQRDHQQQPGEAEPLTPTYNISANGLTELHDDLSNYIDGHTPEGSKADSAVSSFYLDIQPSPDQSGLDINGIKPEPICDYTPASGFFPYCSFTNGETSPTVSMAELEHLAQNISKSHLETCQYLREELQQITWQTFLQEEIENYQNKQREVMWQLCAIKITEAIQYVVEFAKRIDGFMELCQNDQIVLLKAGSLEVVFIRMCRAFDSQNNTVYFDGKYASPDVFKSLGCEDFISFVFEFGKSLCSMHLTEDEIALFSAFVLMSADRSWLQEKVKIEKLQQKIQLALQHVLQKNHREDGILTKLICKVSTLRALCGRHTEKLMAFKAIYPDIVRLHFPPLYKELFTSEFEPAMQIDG
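System: transiently transfected CHO-K1 cells, Gal4-DBD/human RORA-LBD fusion plus 5xGal4-luciferase reporter. Doses: one dose of 10 µM final. Timing: 20 h compound treatment, 37 °C. Measured by: luminescence. Evaluation: % inhibition of basal luciferase versus +RORA/-RORA DMSO controls. Benchmarks: mock-transfected cells as 100%, +RORA DMSO cells as 0%. Replicates: single test per compound.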
Starred values were filed as active, the others as inactive. The full list was thinned out, with hits kept by preference.

For CCOC(=O)N(CC)c1ccc(C(O)(C(=O)OC)C(F)(F)F)cc1 (stereo not given) the results were RORA inh 5.
Screening C[C@@]1(CO)[C@H](O)CC[C@@]2(C)[C@H]1CC[C@H]1C[C@@H]3C[C@@]12CC[C@]3(O)CO returned RORA inh 82*.
For CC(NC(C)(C)C)C(=O)c1cccc(Cl)c1 (stereo not given) the results were RORA inh 15.
For Cc1cccc(C)c1NC1=NCCCS1 the results were RORA inh 6.
For Cn1ncnc2c(=O)n(C)c(=O)nc1-2 the results were RORA inh 98*.
`CCCCCCOc1ccc(CN2CCN(C)CC2)cc1` gave RORA inh 5.
`Cc1sc2ncn(CC(=O)NCC(=O)N3CCC4(CC3)OCCO4)c(=O)c2c1C` gave RORA inh 19.
For CN1CCN(CCC(C#N)(c2ccccc2)c2ccccc2)CC1 the results were RORA inh 18.
For O=C(CN1C2CCC1CC(O)(c1cccnc1)C2)Nc1ccc2c(c1)OCO2 (stereo not given) the results were RORA inh -3.
CCCCn1c(O)c(C=NCCCN(CC)CC)c(=O)[nH]c1=O was read as RORA inh -4.
